In PMC4233149 (Clinical cancer research : an official journal of the …, 2014):
Marks after values point to notes of the source that are not given here.

Test: Phase I safety and tolerability, weekly
Assay type: in vivo, human
Summary of the method: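 Oral weekly dose escalation followed a 3+3 design (planned 90, 135, 200, 300mg, intermediate doses allowed), then a modified toxicity-probability-interval confirmation stage. A DLT was any drug-related CTCAE v3.0 ≥G4 hematological, ≥G3 febrile neutropenia or ≥G3 non-hematological toxicity. Safety visits, glucose, C-peptide and HbA1c monitoring followed a fixed schedule; AEs were graded by CTCAE v3.0.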

[1] = 200mg QW, G3, cycle 1, dose-limiting toxicity

Compound: NC1(c2ccc(-c3nc4ccn5c(=O)[nH]nc5c4cc3-c3ccccc3)cc2)CCC1 [MK-2206]
- Diarrhea, number of AEs (200mg QW, G3, cycle 1): 0 (0)
- Dry skin, number of AEs (200mg QW, G3, cycle 1): 0 (0)
- Dysgeusia, number of AEs (200mg QW, G3, cycle 1): 0 (0)
- Fatigue, number of AEs (200mg QW, G3, cycle 1): 0 (0)
- Nausea, number of AEs (200mg QW, G3, cycle 1): 0 (0)
- Pruritus, number of AEs (200mg QW, G3, cycle 1): 0 (0)
- Stomatitis, number of AEs (200mg QW, G3, cycle 1): 0 (0)
- Vomiting, number of AEs (200mg QW, G3, cycle 1): 0 (0)
- Dermatitis acneiform, number of AEs [1]: 1^c (1)
- Rash (all rash terms collated), number of AEs [1]: 3^c (3)
- Anorexia, number of AEs (250mg QW, G1, all cycles): 0 (0)
- Dermatitis acneiform, number of AEs (250mg QW, G1, all cycles): 0 (0)
- Diarrhea, number of AEs (250mg QW, G1, all cycles): 0 (0)
- Dysgeusia, number of AEs (250mg QW, G1, all cycles): 0 (0)
- Fatigue, number of AEs (250mg QW, G1, all cycles): 0 (0)
- Nausea, number of AEs (250mg QW, G1, all cycles): 0 (0)
- Pruritus, number of AEs (250mg QW, G1, all cycles): 0 (0)
- Stomatitis, number of AEs (250mg QW, G1, all cycles): 2
- Vomiting, number of AEs (250mg QW, G1, all cycles): 0 (0)
- Anorexia, number of AEs (250mg QW, G1, cycle 1): 0 (0)
- Dermatitis acneiform, number of AEs (250mg QW, G1, cycle 1): 0 (0)
- Diarrhea, number of AEs (250mg QW, G1, cycle 1): 0 (0)
- Dysgeusia, number of AEs (250mg QW, G1, cycle 1): 0 (0)
- Fatigue, number of AEs (250mg QW, G1, cycle 1): 0 (0)
- Nausea, number of AEs (250mg QW, G1, cycle 1): 0 (0)
- Pruritus, number of AEs (250mg QW, G1, cycle 1): 0 (0)
- Stomatitis, number of AEs (250mg QW, G1, cycle 1): 1
- Vomiting, number of AEs (250mg QW, G1, cycle 1): 0 (0)
- Anorexia, number of AEs (250mg QW, G2, all cycles): 0 (0)
- Dermatitis acneiform, number of AEs (250mg QW, G2, all cycles): 0 (0)
- Diarrhea, number of AEs (250mg QW, G2, all cycles): 0 (0)
- Dry skin, number of AEs (250mg QW, G2, all cycles): 0 (0)
- Dysgeusia, number of AEs (250mg QW, G2, all cycles): 0 (0)
- Fatigue, number of AEs (250mg QW, G2, all cycles): 0 (0)
- Nausea, number of AEs (250mg QW, G2, all cycles): 0 (0)
- Pruritus, number of AEs (250mg QW, G2, all cycles): 0 (0)
- Rash (all rash terms collated), number of AEs (250mg QW, G2, all cycles): 2
- Stomatitis, number of AEs (250mg QW, G2, all cycles): 0 (0)
- Vomiting, number of AEs (250mg QW, G2, all cycles): 0 (0)
- Anorexia, number of AEs (250mg QW, G2, cycle 1): 0 (0)
- Dermatitis acneiform, number of AEs (250mg QW, G2, cycle 1): 0 (0)
- Diarrhea, number of AEs (250mg QW, G2, cycle 1): 0 (0)
- Dry skin, number of AEs (250mg QW, G2, cycle 1): 0 (0)
- Dysgeusia, number of AEs (250mg QW, G2, cycle 1): 0 (0)
- Fatigue, number of AEs (250mg QW, G2, cycle 1): 0 (0)
- Nausea, number of AEs (250mg QW, G2, cycle 1): 0 (0)
- Pruritus, number of AEs (250mg QW, G2, cycle 1): 0 (0)
- Rash (all rash terms collated), number of AEs (250mg QW, G2, cycle 1): 1
- Stomatitis, number of AEs (250mg QW, G2, cycle 1): 0 (0)
- Vomiting, number of AEs (250mg QW, G2, cycle 1): 0 (0)
- Anorexia, number of AEs (250mg QW, G3, all cycles): 0 (0)
- Dermatitis acneiform, number of AEs (250mg QW, G3, all cycles): 0 (0)
- Diarrhea, number of AEs (250mg QW, G3, all cycles): 0 (0)
- Dry skin, number of AEs (250mg QW, G3, all cycles): 0 (0)
- Dysgeusia, number of AEs (250mg QW, G3, all cycles): 0 (0)
- Fatigue, number of AEs (250mg QW, G3, all cycles): 0 (0)
- Nausea, number of AEs (250mg QW, G3, all cycles): 0 (0)
- Pruritus, number of AEs (250mg QW, G3, all cycles): 0 (0)
- Rash (all rash terms collated), number of AEs (250mg QW, G3, all cycles): 2^c (2)
- Stomatitis, number of AEs (250mg QW, G3, all cycles): 0 (0)
- Vomiting, number of AEs (250mg QW, G3, all cycles): 0 (0)
- Anorexia, number of AEs (250mg QW, G3, cycle 1): 0 (0)
- Dermatitis acneiform, number of AEs (250mg QW, G3, cycle 1): 0 (0)
- Diarrhea, number of AEs (250mg QW, G3, cycle 1): 0 (0)
- Dry skin, number of AEs (250mg QW, G3, cycle 1): 0 (0)
- Dysgeusia, number of AEs (250mg QW, G3, cycle 1): 0 (0)
- Fatigue, number of AEs (250mg QW, G3, cycle 1): 0 (0)
- Nausea, number of AEs (250mg QW, G3, cycle 1): 0 (0)
- Pruritus, number of AEs (250mg QW, G3, cycle 1): 0 (0)
- Stomatitis, number of AEs (250mg QW, G3, cycle 1): 0 (0)
- Vomiting, number of AEs (250mg QW, G3, cycle 1): 0 (0)
- Rash (all rash terms collated), number of AEs (250mg QW, G3, cycle 1, dose-limiting toxicity): 2^c (2)
- Anorexia, number of AEs (300mg QW, G1, all cycles): 0 (0)
- Dermatitis acneiform, number of AEs (300mg QW, G1, all cycles): 0 (0)
- Diarrhea, number of AEs (300mg QW, G1, all cycles): 0 (0)
- Dry skin, number of AEs (300mg QW, G1, all cycles): 0 (0)
- Dysgeusia, number of AEs (300mg QW, G1, all cycles): 1 (1)
- Fatigue, number of AEs (300mg QW, G1, all cycles): 1 (1)
- Nausea, number of AEs (300mg QW, G1, all cycles): 1 (1)
- Pruritus, number of AEs (300mg QW, G1, all cycles): 0 (0)
- Stomatitis, number of AEs (300mg QW, G1, all cycles): 0 (0)
- Vomiting, number of AEs (300mg QW, G1, all cycles): 0 (0)
- Anorexia, number of AEs (300mg QW, G1, cycle 1): 0 (0)
- Dermatitis acneiform, number of AEs (300mg QW, G1, cycle 1): 0 (0)
- Diarrhea, number of AEs (300mg QW, G1, cycle 1): 0 (0)
- Dry skin, number of AEs (300mg QW, G1, cycle 1): 0 (0)
- Dysgeusia, number of AEs (300mg QW, G1, cycle 1): 1 (1)
- Fatigue, number of AEs (300mg QW, G1, cycle 1): 1 (1)
- Nausea, number of AEs (300mg QW, G1, cycle 1): 1 (1)
- Pruritus, number of AEs (300mg QW, G1, cycle 1): 0 (0)
- Stomatitis, number of AEs (300mg QW, G1, cycle 1): 0 (0)
- Vomiting, number of AEs (300mg QW, G1, cycle 1): 0 (0)
- Anorexia, number of AEs (300mg QW, G2, all cycles): 0 (0)
- Dermatitis acneiform, number of AEs (300mg QW, G2, all cycles): 0 (0)
- Diarrhea, number of AEs (300mg QW, G2, all cycles): 0 (0)
- Dry skin, number of AEs (300mg QW, G2, all cycles): 0 (0)
- Dysgeusia, number of AEs (300mg QW, G2, all cycles): 0 (0)
- Fatigue, number of AEs (300mg QW, G2, all cycles): 0 (0)
- Nausea, number of AEs (300mg QW, G2, all cycles): 0 (0)
- Pruritus, number of AEs (300mg QW, G2, all cycles): 0 (0)
- Rash (all rash terms collated), number of AEs (300mg QW, G2, all cycles): 2 (2)
- Stomatitis, number of AEs (300mg QW, G2, all cycles): 1 (1)
- Vomiting, number of AEs (300mg QW, G2, all cycles): 0 (0)
- Anorexia, number of AEs (300mg QW, G2, cycle 1): 0 (0)
- Dermatitis acneiform, number of AEs (300mg QW, G2, cycle 1): 0 (0)
- Diarrhea, number of AEs (300mg QW, G2, cycle 1): 0 (0)
- Dry skin, number of AEs (300mg QW, G2, cycle 1): 0 (0)
- Dysgeusia, number of AEs (300mg QW, G2, cycle 1): 0 (0)
- Fatigue, number of AEs (300mg QW, G2, cycle 1): 0 (0)
- Nausea, number of AEs (300mg QW, G2, cycle 1): 0 (0)
- Pruritus, number of AEs (300mg QW, G2, cycle 1): 0 (0)
- Rash (all rash terms collated), number of AEs (300mg QW, G2, cycle 1): 2 (2)
- Stomatitis, number of AEs (300mg QW, G2, cycle 1): 1 (1)
- Vomiting, number of AEs (300mg QW, G2, cycle 1): 0 (0)
- Anorexia, number of AEs (300mg QW, G3, all cycles): 0 (0)
- Dermatitis acneiform, number of AEs (300mg QW, G3, all cycles): 0 (0)
- Diarrhea, number of AEs (300mg QW, G3, all cycles): 0 (0)
- Dry skin, number of AEs (300mg QW, G3, all cycles): 0 (0)
- Dysgeusia, number of AEs (300mg QW, G3, all cycles): 0 (0)
- Fatigue, number of AEs (300mg QW, G3, all cycles): 0 (0)
- Nausea, number of AEs (300mg QW, G3, all cycles): 0 (0)
- Pruritus, number of AEs (300mg QW, G3, all cycles): 0 (0)
- Rash (all rash terms collated), number of AEs (300mg QW, G3, all cycles): 3^c (3)
- Stomatitis, number of AEs (300mg QW, G3, all cycles): 0 (0)
- Vomiting, number of AEs (300mg QW, G3, all cycles): 0 (0)
- Anorexia, number of AEs (300mg QW, G3, cycle 1): 0 (0)
- Dermatitis acneiform, number of AEs (300mg QW, G3, cycle 1): 0 (0)
- Diarrhea, number of AEs (300mg QW, G3, cycle 1): 0 (0)
- Dry skin, number of AEs (300mg QW, G3, cycle 1): 0 (0)
- Dysgeusia, number of AEs (300mg QW, G3, cycle 1): 0 (0)
- Fatigue, number of AEs (300mg QW, G3, cycle 1): 0 (0)
- Nausea, number of AEs (300mg QW, G3, cycle 1): 0 (0)
- Pruritus, number of AEs (300mg QW, G3, cycle 1): 0 (0)
- Stomatitis, number of AEs (300mg QW, G3, cycle 1): 0 (0)
- Vomiting, number of AEs (300mg QW, G3, cycle 1): 0 (0)
- Rash (all rash terms collated), number of AEs (300mg QW, G3, cycle 1, dose-limiting toxicity): 3^c (3)
- drug-related headaches, patients (QW schedule, 4/33): 12.1%
- drug-related increased alanine aminotransferase levels, patients (QW schedule, 4/33): 12.1%
- drug-related pruritus, patients (QW schedule, 4/33): 12.1%
- C-peptide level increase during first cycle (range) (QW schedule, 4 patients with increase): 65.7%-166.6
- drug-related stomatitis, patients (QW schedule, 5/33): 15.2%
- drug-related decreased appetite, patients (QW schedule, 7/33): 21.2%
- time to full resolution of DLTs from onset (QW schedule, 7 of 10 patients with DLTs): 1 to 2 weeks
- drug-related vomiting, patients (QW schedule, 8/33): 24.2%
- drug-related diarrhea, patients (QW schedule, 9/33): 27.3%
- drug-related nausea, patients (QW schedule, 9/33): 27.3%
- drug-related rash, patients (QW schedule, 14/33): 42.4%
- drug-related fatigue, patients (QW schedule, 15/33): 45.5%
- elevated blood glucose levels, patients (QW schedule, 19/33): 57.6%
- drug-related AEs, patients (QW schedule, 22/33): 66.7%
- post-cycle 1 HbA1c values (QW schedule, all patients assessed): < 7%
- G1 hyperglycemia, patients (QW schedule, following 1 cycle, 1/33): 3.0%
- DLTs resolved with sequelae of dry skin (QW schedule, of 10 patients with DLTs): 3 patients
- patients with increased C-peptide levels during first cycle (QW schedule, patients assessed): 4 of 6
- patients who discontinued for drug-related AEs (QW schedule, G3 rash, G3 complete atrioventricular block, G1 rash (n=1 each)): Three
